Insulin prom act: TRM-6 insulin promoter activation; TRM-6 cells (human fetal islet line), insulin promoter eGFP reporter, imaging; plate-scaled: unstimulated 0, stimulated control 100; activation, % at 2 µM; AID 1296; 130,000 tested, 0.81% active;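 active = activation at 2 µM above a set limit, confirmed on inspection of the cell images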;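 also: share of cells whose green reporter signal exceeds an intensity cutoff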
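Assay system: TRM-6 human fetal islet cells, insulin promoter–eGFP reporter; Also added: 0.75 µM tamoxifen as reporter inducer; Schedule: 15 h tamoxifen pre-treatment, 48 h compound treatment at 37 °C; Signal: fixed-cell fluorescence microscopy, eGFP plus Hoechst; Read-out: percent activation from GFP-positive cell fraction; Control set: stimulated and unstimulated wells.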
The depositor's hits bear a star. Only a selection was taken, and hits are over-represented in it overall.

How did O=C(CSc1ncnc2c1cnn2CCc1ccccc1)Nc1cccc(C(F)(F)F)c1 do in these assays?
Insulin prom act: 9

What do the screens show for `O=C(NC1CCCCC1)n1c(=O)oc2ccccc21`?
Insulin prom act: -3

Results for CC1=CC(C)(C)N(C(=O)C(C)N2C(=O)c3ccccc3C2=O)c2ccc(C)cc21 (stereo not drawn) ?
Insulin prom act: -10

Results for COc1cccc(CNC(=O)CSc2ccc(-c3ccncc3)nn2)c1 ?
Insulin prom act: 0

What do the screens show for `CCn1ccc(C(=O)Nc2c(C)nn(Cc3c(F)c(F)c(F)c(F)c3F)c2C)n1`?
Insulin prom act: 364*

What do the screens show for `COCCNC(=O)CN(C(=O)c1ccc(N2CCCC2)nc1)c1ccccc1`?
Insulin prom act: 773*

Results for Nc1nncn1C(=O)c1c(Cl)cccc1Cl ?
Insulin prom act: 444*

Results for COc1cccc(OC)c1C(=O)N1CCN(Cc2ccccc2C)CC1 ?
Insulin prom act: -7

Results for COc1ccc(C(=O)N2CCc3ccccc32)cc1 ?
Insulin prom act: -6

What do the screens show for `COc1ccc(N2CCN(CCNC(=O)C3CCN(S(=O)(=O)c4cccs4)CC3)CC2)cc1`?
Insulin prom act: 0

Results for Cn1c(=O)n(CC(=O)OCc2ccccc2)c(=O)c2c1nc1n2CCCN1C1CCCCC1 ?
Insulin prom act: 0

How did O=S(=O)(Nc1ccc2c(c1)OCCO2)c1ccc2oc3ccccc3c2c1 do in these assays?
Insulin prom act: 347

What do the screens show for `O=C1OCCN1C(=O)[C@H]1[C@H](c2ccc([N+](=O)[O-])cc2)C(c2cccc(Cl)c2)=NN1c1ccccc1`?
Insulin prom act: 273*

How did Cc1[nH]c2ccccc2c1C(=O)COC(=O)Cn1c(C(F)(F)F)nc2ccccc21 do in these assays?
Insulin prom act: -7

How did Cc1onc(-c2ccccc2Cl)c1C(=O)Nc1ccc(N2CCOCC2)cc1 do in these assays?
Insulin prom act: 7

How did CCS(=O)(=O)c1ccc(-c2csc(-c3ccccc3)n2)c(Cl)c1Cl do in these assays?
Insulin prom act: -5

How did CCOC(=O)c1c(NC(=O)Cc2cccs2)sc(C(=O)NC2CCCCC2)c1C do in these assays?
Insulin prom act: 153*

Results for COc1ccc(N2C(=O)CC(Sc3nc(C)c4c(n3)CCCC4)C2=O)cc1 (stereo not drawn) ?
Insulin prom act: -6

What do the screens show for `O=C(N/N=C1\CC2CC=CC12)c1ccc(O)cc1` (stereo not drawn)?
Insulin prom act: 407*

Results for Cc1cccc(-c2nnc(SCC(=O)Nc3ncccn3)n2C)c1 ?
Insulin prom act: -9

What do the screens show for `COc1cccc2c1OC1(C)CC2/C(=C(\C)O)C(=O)N1` (stereo not drawn)?
Insulin prom act: -91

How did Cc1cccc(OCC(O)CNC(=O)c2ccccc2C(=O)O)c1 (stereo not drawn) do in these assays?
Insulin prom act: -7

Results for COc1ccccc1N1CCN(S(=O)(=O)c2cccs2)CC1 ?
Insulin prom act: 3

Results for COC(=O)CSCC(=O)Nc1cc2c(cc1C(C)=O)OCO2 ?
Insulin prom act: -71

What do the screens show for `Cc1cccc(-c2nnc(SCc3ccc(C#N)cc3)n2Cc2ccco2)c1`?
Insulin prom act: 9

Results for Cc1ccc2c(c1)c1c(n2CC(O)Cn2nc(C)c(Br)c2C)CCCC1 (stereo not drawn) ?
Insulin prom act: 83*

Results for O=C(NCc1cccnc1)c1noc2c1CCCC2 ?
Insulin prom act: 3

What do the screens show for `Cc1nc(N2CCN(S(=O)(=O)c3ccccc3)CC2)c2c3c(sc2n1)CC(C)CC3` (stereo not drawn)?
Insulin prom act: 0

Results for CC1CCN(c2ccccc2NC(=S)NC(=O)c2ccco2)CC1 ?
Insulin prom act: 230*

Results for CC(C)NC(=O)COc1ccc(Cl)cc1Cl ?
Insulin prom act: 6

What do the screens show for `Cc1nnc2c(-c3ccccc3)nc3ccccc3n12`?
Insulin prom act: 9

How did CCN(CC)C(=O)c1ccc(S(=O)(=O)NCc2cccnc2)cc1 do in these assays?
Insulin prom act: -3

Results for O=C(O)CCCC(=O)NS(=O)(=O)c1ccc(Cl)cc1 ?
Insulin prom act: 393

Results for CCCCNC(=O)C1CC(c2c(Cl)cccc2Cl)=NO1 (stereo not drawn) ?
Insulin prom act: 9

Results for COc1cc(/C=N/NC(=O)c2ccc(-c3ccccc3)cc2)cc(OC)c1OC ?
Insulin prom act: 443*

What do the screens show for `O=C(NCc1cccnc1)c1ccc(NC(=O)c2ccco2)cc1`?
Insulin prom act: -79

What do the screens show for `CS(=O)(=O)N(CC(=O)NC1CCCC1)c1ccc2c(c1)OCCO2`?
Insulin prom act: 5

What do the screens show for `O=c1c2ccccc2nc(-c2ccco2)n1Cc1ccccc1`?
Insulin prom act: 0

What do the screens show for `CCOC(=O)C1CCCN(C(=O)C2CC(=O)N(c3ccc(C)cc3)C2)C1` (stereo not drawn)?
Insulin prom act: -15

What do the screens show for `CC(CN(C)Cc1nc(Cc2cccc(C(F)(F)F)c2)no1)CN1CCCC1` (stereo not drawn)?
Insulin prom act: 138

How did CC(C)C1Cc2[nH]c(=O)c(C(=O)O)cc2CO1 (stereo not drawn) do in these assays?
Insulin prom act: 106

Results for CCC(C)(C)NC(=O)CN(Cc1cccs1)C(=O)CCC(=O)Nc1nccs1 ?
Insulin prom act: 7

Results for O=C(CN1C(=O)NC2(CCCCC2)C1=O)Nc1ccccc1Cl ?
Insulin prom act: 0

What do the screens show for `CCOC(=O)N1CCN(C(=O)CSc2ncccn2)CC1`?
Insulin prom act: 186*

Results for Cc1cc(=O)oc(C)c1C(=O)NCCCN1CCN(c2ccc(F)cc2)CC1 ?
Insulin prom act: 9

How did C=CCn1c(CCCNC(=O)c2ccccc2OC)nc2ccccc21 do in these assays?
Insulin prom act: 0

What do the screens show for `COc1ccc2[nH]c(=O)c(CN(Cc3nnnn3Cc3ccc(F)cc3)CC3CCCO3)cc2c1` (stereo not drawn)?
Insulin prom act: 118

How did CN(C)S(=O)(=O)c1cccc(C(=O)Nc2ccccc2)c1 do in these assays?
Insulin prom act: 7

Results for O=C(COc1ccc(Cl)cc1)Nc1ccccc1C(=O)NCc1ccco1 ?
Insulin prom act: 438*

How did COC(=O)N1CC(=O)N(OC)C1c1ccc(Cl)cc1Cl (stereo not drawn) do in these assays?
Insulin prom act: 0

How did O=C(Nc1nccs1)c1cccc(NC(=O)c2ccco2)c1 do in these assays?
Insulin prom act: -93

Results for Cc1ccc(F)c(NC=C2C(=O)OC(C)(C)OC2=O)c1 ?
Insulin prom act: 144

How did C=C(C)CNC(=S)NNC(=O)c1ccc(Br)cc1 do in these assays?
Insulin prom act: 3

What do the screens show for `O=C(CCc1ccccc1)Nc1ccccc1C(F)(F)F`?
Insulin prom act: 0

What do the screens show for `Cc1ccc(S(=O)(=O)Nc2ccc(N3CCOCC3)cc2)cc1`?
Insulin prom act: 81*

What do the screens show for `O=C(CCc1nc2ccccc2[nH]c1=O)OCC(=O)c1cccc2ccccc12`?
Insulin prom act: 83*

What do the screens show for `Cc1c(NC(=O)COC(=O)COc2ccc(Nc3ccccc3)cc2)c(=O)n(-c2ccccc2)n1C`?
Insulin prom act: 133

What do the screens show for `Cc1cccc(N2CCN(C(=O)Cc3ccc(Br)cc3)CC2)c1C`?
Insulin prom act: 8

Screens (PubChem)
